Data taken from ChEMBL document CHEMBL2434944, “Novel acetamidothiazole derivatives: synthesis and in vitro anticancer evaluation” (Eur J Med Chem, 2013).

Legend:
[1] = system: CAKI-1; experiment: Growth inhibition of human CAKI-1 cells assessed as cell growth at 10^-5 M after 48 hrs by sulforhodamine B assay relative to control; type: functional; conditions: CAKI-1, 48 h, read-out: Activity
Summary of the method: (§1)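 NCI-60 single-dose screen at 10^-5 M. Cells grown in RPMI 1640 with 5% FBS and 2 mM L-glutamine, plated at 5,000–40,000 cells/well according to doubling time, and preincubated 24 h at 37°C, 5% CO2. Compound dissolved in DMSO and added. Exposure 48 h. Adherent cells fixed with cold TCA (10% final), suspension cells with 16% final TCA. Read-out is 0.4% SRB staining, dye solubilised in 10 mM Tris, absorbance at 515 nm. Percent growth is calculated against the time-zero plate and untreated control.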

[2] = system: ACHN; experiment: Growth inhibition of human ACHN cells assessed as cell growth at 10^-5 M after 48 hrs by sulforhodamine B assay relative to control; type: functional; conditions: read-out: Activity; summary of the method: as §1
[3] = system: OVCAR-5; experiment: Growth inhibition of human OVCAR5 cells assessed as cell growth at 10^-5 M after 48 hrs by sulforhodamine B assay relative to control; type: functional; conditions: OVCAR-5, 48 h, read-out: Activity; summary of the method: as §1
[4] = system: OVCAR-4; experiment: Growth inhibition of human OVCAR4 cells assessed as cell growth at 10^-5 M after 48 hrs by sulforhodamine B assay relative to control; type: functional; conditions: OVCAR-4, 48 h, read-out: Activity; summary of the method: as §1
[5] = system: UACC-257; experiment: Growth inhibition of human UACC257 cells assessed as cell growth at 10^-5 M after 48 hrs by sulforhodamine B assay relative to control; type: functional; conditions: UACC-257, 48 h, read-out: Activity
Summary of the method: (§2)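 NCI-60 single-dose screen, 10^-5 M final. Cells grown in RPMI 1640 with 5% FBS and 2 mM L-glutamine, seeded at 5,000–40,000 cells/well by doubling time. Preincubated 24 h at 37°C, 5% CO2. Compound in DMSO, diluted in medium with gentamicin, then 48 h exposure. Fixed with cold TCA, SRB stained, A515 read. Percent growth vs untreated control, time-zero plate corrected.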

[6] = system: MDA-MB-435; experiment: Growth inhibition of human MDA-MB-435 cells assessed as cell growth at 10^-5 M after 48 hrs by sulforhodamine B assay relative to control; type: functional; conditions: MDA-MB-435, 48 h, read-out: Activity; summary of the method: as §1
[7] = system: Malme-3M; experiment: Growth inhibition of human MALME-3M cells assessed as cell growth at 10^-5 M after 48 hrs by sulforhodamine B assay relative to control; type: functional; conditions: read-out: Activity; summary of the method: as §1
[8] = system: SNB-75; experiment: Growth inhibition of human SNB75 cells assessed as cell growth at 10^-5 M after 48 hrs by sulforhodamine B assay relative to control; type: functional; conditions: SNB-75, 48 h, read-out: Activity; summary of the method: as §1
[9] = system: SF-268; experiment: Growth inhibition of human SF268 cells assessed as cell growth at 10^-5 M after 48 hrs by sulforhodamine B assay relative to control; type: functional; conditions: SF-268, 48 h, read-out: Activity; summary of the method: as §1
[10] = system: SW-620; experiment: Growth inhibition of human SW620 cells assessed as cell growth at 10^-5 M after 48 hrs by sulforhodamine B assay relative to control; type: functional; conditions: SW-620, 48 h, read-out: Activity; summary of the method: as §2
[11] = system: HT-29; experiment: Growth inhibition of human HT-29 cells assessed as cell growth at 10^-5 M after 48 hrs by sulforhodamine B assay relative to control; type: functional; conditions: HT-29, 48 h, read-out: Activity; summary of the method: as §1
[12] = Growth inhibition of human HCC2998 cells assessed as cell growth at 10^-5 M after 48 hrs by sulforhodamine B assay relative to control; type: functional; conditions: HCC 2998, 48 h, read-out: Activity; summary of the method: as §1
[13] = system: NCI-H322M; experiment: Growth inhibition of human NCI-H322M cells assessed as cell growth at 10^-5 M after 48 hrs by sulforhodamine B assay relative to control; type: functional; conditions: read-out: Activity; summary of the method: as §1
[14] = system: NCI-H23; experiment: Growth inhibition of human NCI-H23 cells assessed as cell growth at 10^-5 M after 48 hrs by sulforhodamine B assay relative to control; type: functional; conditions: NCI-H23, 48 h, read-out: Activity; summary of the method: as §1
[15] = system: HOP-62; experiment: Growth inhibition of human HOP62 cells assessed as cell growth at 10^-5 M after 48 hrs by sulforhodamine B assay relative to control; type: functional; conditions: HOP-62, 48 h, read-out: Activity; summary of the method: as §1
[16] = system: MOLT-4; experiment: Growth inhibition of human MOLT4 cells assessed as cell growth at 10^-5 M after 48 hrs by sulforhodamine B assay relative to control; type: functional; conditions: MOLT-4, 48 h, read-out: Activity; summary of the method: as §1
[17] = system: K562; experiment: Growth inhibition of human K562 cells assessed as cell growth at 10^-5 M after 48 hrs by sulforhodamine B assay relative to control; type: functional; conditions: K562, 48 h, read-out: Activity; summary of the method: as §1
[18] = target: T1, Vitamin D3 receptor (Homo sapiens, UniProt P11473); experiment: Inhibition of human vitamin D3 receptor
T1 sequence (P11473 whole entry): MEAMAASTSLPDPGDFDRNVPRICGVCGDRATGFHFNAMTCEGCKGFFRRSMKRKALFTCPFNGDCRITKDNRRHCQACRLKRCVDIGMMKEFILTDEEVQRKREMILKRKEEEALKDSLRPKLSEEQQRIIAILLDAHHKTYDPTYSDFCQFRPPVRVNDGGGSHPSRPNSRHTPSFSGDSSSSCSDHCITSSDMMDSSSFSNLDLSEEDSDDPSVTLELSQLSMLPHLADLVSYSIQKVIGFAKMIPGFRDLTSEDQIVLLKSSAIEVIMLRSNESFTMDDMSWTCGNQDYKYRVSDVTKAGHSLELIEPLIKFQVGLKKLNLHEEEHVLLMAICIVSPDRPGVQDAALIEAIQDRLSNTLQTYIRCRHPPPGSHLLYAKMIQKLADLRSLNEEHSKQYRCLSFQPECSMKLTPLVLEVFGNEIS

[19] = target: Thymidylate synthase (Homo sapiens, UniProt P04818); experiment: Inhibition of human thymidylate synthase
Sequence of Thymidylate synthase (P04818 whole entry): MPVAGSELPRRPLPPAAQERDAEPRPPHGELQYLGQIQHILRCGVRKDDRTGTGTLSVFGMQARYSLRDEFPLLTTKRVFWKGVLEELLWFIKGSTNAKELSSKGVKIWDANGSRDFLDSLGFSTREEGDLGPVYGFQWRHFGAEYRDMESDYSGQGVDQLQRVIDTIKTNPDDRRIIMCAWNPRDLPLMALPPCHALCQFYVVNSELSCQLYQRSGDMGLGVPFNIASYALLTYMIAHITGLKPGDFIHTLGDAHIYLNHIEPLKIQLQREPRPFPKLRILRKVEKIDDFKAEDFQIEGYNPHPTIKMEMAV

[20] = target: Proto-oncogene tyrosine-protein kinase Src (Homo sapiens, UniProt P12931); experiment: Inhibition of human SRC
Sequence of Proto-oncogene tyrosine-protein kinase Src (P12931 2-536 limits assumed): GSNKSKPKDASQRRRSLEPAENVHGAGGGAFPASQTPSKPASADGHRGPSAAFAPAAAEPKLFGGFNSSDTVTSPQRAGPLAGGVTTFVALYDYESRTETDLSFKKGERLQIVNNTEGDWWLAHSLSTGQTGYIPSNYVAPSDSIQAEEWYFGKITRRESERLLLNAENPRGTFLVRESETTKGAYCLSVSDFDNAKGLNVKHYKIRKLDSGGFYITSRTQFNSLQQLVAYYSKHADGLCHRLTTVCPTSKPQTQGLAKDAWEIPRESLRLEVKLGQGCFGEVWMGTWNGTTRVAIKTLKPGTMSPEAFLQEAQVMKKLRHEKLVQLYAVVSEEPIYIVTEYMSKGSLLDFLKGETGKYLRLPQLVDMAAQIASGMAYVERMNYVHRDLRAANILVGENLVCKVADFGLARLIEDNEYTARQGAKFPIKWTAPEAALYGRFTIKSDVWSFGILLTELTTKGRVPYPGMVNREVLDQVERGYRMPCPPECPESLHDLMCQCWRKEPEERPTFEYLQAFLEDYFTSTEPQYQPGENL

[21] = target: Mitogen-activated protein kinase 1 (Homo sapiens, UniProt P28482); experiment: Inhibition of human MAPK1
Sequence of Mitogen-activated protein kinase 1 (P28482 whole entry): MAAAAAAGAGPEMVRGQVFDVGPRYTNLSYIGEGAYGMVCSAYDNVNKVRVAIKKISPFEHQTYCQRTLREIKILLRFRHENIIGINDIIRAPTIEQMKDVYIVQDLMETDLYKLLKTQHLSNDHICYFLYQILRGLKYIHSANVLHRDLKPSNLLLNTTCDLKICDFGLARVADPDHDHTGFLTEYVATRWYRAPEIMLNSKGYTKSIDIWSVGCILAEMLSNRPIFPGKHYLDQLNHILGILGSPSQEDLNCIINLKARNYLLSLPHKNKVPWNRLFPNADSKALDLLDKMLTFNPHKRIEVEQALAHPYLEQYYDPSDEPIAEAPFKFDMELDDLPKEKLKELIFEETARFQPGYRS

[22] = system: MDA-MB-468; experiment: Growth inhibition of human MDA-MB-468 cells assessed as cell growth at 10^-5 M after 48 hrs by sulforhodamine B assay relative to control; type: functional; conditions: MDA-MB-468, 48 h, read-out: Activity; summary of the method: as §1
[23] = system: MCF7; experiment: Growth inhibition of human MCF7 cells assessed as cell growth at 10^-5 M after 48 hrs by sulforhodamine B assay relative to control; type: functional; conditions: MCF7, 48 h, read-out: Activity; summary of the method: as §1
[24] = system: UO-31; experiment: Growth inhibition of human UO31 cells assessed as cell growth at 10^-5 M after 48 hrs by sulforhodamine B assay relative to control; type: functional; conditions: UO-31, 48 h, read-out: Activity; summary of the method: as §2
[25] = system: SN12C; experiment: Growth inhibition of human SN12C cells assessed as cell growth at 10^-5 M after 48 hrs by sulforhodamine B assay relative to control; type: functional; conditions: read-out: Activity; summary of the method: as §1
[26] = system: TK-10; experiment: Growth inhibition of human TK10 cells assessed as cell growth at 10^-5 M after 48 hrs by sulforhodamine B assay relative to control; type: functional; conditions: TK-10, 48 h, read-out: Activity; summary of the method: as §2

## Cc1ccc(-c2csc(=N)n2CC(=O)N2CCOCC2)cc1
[1]
  growth at 10 µM: 89.2%
[2]
  growth at 10 µM: 97.5%
[3]
  growth at 10 µM: 102%
[4]
  growth at 10 µM: 102%
[5]
  growth at 10 µM: 103%
[6]
  growth at 10 µM: 87.2%
[7]
  growth at 10 µM: 131%
[8]
  growth at 10 µM: 90.6%
[9]
  growth at 10 µM: 101%
[10]
  growth at 10 µM: 114%
[11]
  growth at 10 µM: 109%
[12]
  growth at 10 µM: 98.9%
[13]
  growth at 10 µM: 111%
[14]
  growth at 10 µM: 97.3%
[15]
  growth at 10 µM: 112%
[16]
  growth at 10 µM: 99.7%
[17]
  growth at 10 µM: 100%
[18]
  Ki: 13.7 µM
[19]
  Ki: 4.06 µM
[20]
  Ki: 13.3 µM
[21]
  Ki: 9.78 µM
[22]
  growth at 10 µM: 106%
[23]
  growth at 10 µM: 97.8%
[24]
  growth at 10 µM: 95.3%
[25]
  growth at 10 µM: 100%
[26]
  growth at 10 µM: 126%

## N=c1scc(-c2ccccc2)n1CC(=O)N1CCN(c2ccccc2)CC1
[1]
  growth at 10 µM: 87.5%
[2]
  growth at 10 µM: 83.4%
[3]
  growth at 10 µM: 94.1%
[4]
  growth at 10 µM: 90.5%
[5]
  growth at 10 µM: 108%
[6]
  growth at 10 µM: 96.5%
[7]
  growth at 10 µM: 94.2%
[8]
  growth at 10 µM: 74.6%
[9]
  growth at 10 µM: 101%
[10]
  growth at 10 µM: 101%
[11]
  growth at 10 µM: 106%
[12]
  growth at 10 µM: 100%
[13]
  growth at 10 µM: 92.6%
[14]
  growth at 10 µM: 91.7%
[15]
  growth at 10 µM: 96.6%
[16]
  growth at 10 µM: 99.6%
[17]
  growth at 10 µM: 103%
[18]
  Ki: 1.6 µM
[19]
  Ki: 1.36 µM
[20]
  Ki: 14.1 µM
[21]
  Ki: 1.73 µM
[22]
  growth at 10 µM: 107%
[23]
  growth at 10 µM: 95.3%
[24]
  growth at 10 µM: 58%
[25]
  growth at 10 µM: 101%
[26]
  growth at 10 µM: 127%

## CC(=O)N1CCN(C(=O)Cn2c(-c3ccc(Cl)cc3)csc2=N)CC1
[1]
  growth at 10 µM: 82.8%
[2]
  growth at 10 µM: 90.7%
[3]
  growth at 10 µM: 101%
[4]
  growth at 10 µM: 77.2%
[5]
  growth at 10 µM: 91%
[6]
  growth at 10 µM: 85.3%
[7]
  growth at 10 µM: 133%
[8]
  growth at 10 µM: 74.4%
[9]
  growth at 10 µM: 95.1%
[10]
  growth at 10 µM: 106%
[11]
  growth at 10 µM: 85.8%
[12]
  growth at 10 µM: 98.9%
[13]
  growth at 10 µM: 90.4%
[14]
  growth at 10 µM: 96.9%
[15]
  growth at 10 µM: 93.4%
[16]
  growth at 10 µM: 77%
[17]
  growth at 10 µM: 72%
[18]
  Ki: 2.28 µM
[19]
  Ki: 11.3 µM
[20]
  Ki: 14.8 µM
[21]
  Ki: 0.778 µM
[22]
  growth at 10 µM: 82.9%
[23]
  growth at 10 µM: 84.5%
[24]
  growth at 10 µM: 89.1%
[25]
  growth at 10 µM: 88.6%
[26]
  growth at 10 µM: 82.1%
